Measurements published in ChEMBL document CHEMBL1147647, “Second generation, orally active, antimalarial, artemisinin-derived trioxane dimers with high stability, efficacy, and anticancer activity” (J Med Chem, 2006).
The source made the active and inactive calls. The calls are words filed in the database; no cut-off is given here.

Columns and labels:
[1] = tested on: Plasmodium falciparum; assay: Antimalarial activity against chloroquine-sensitive Plasmodium falciparum NF54; type: functional, organism-based
[2] = tested on: HeLa; assay: Antiproliferative activity against HeLa cell line; type: functional, cell-based; details: Homo sapiens
How it was run: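 HeLa human cervical cancer cells were tested in vitro with an XTT tetrazolium colorimetric proliferation assay, using a modified version of a reported protocol. IC50 was determined.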

[3] = tested on: Plasmodium falciparum; assay: Antimalarial activity against chloroquine-sensitive Plasmodium falciparum NF54 in mice (Mus musculus) by peroral dose; type: functional; details: NF54, po
How it was run: (§1)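 In mice, a single dose of 3, 10 or 30 mg/kg was given orally or subcutaneously. ED50 in mg/kg was derived from these doses following a published protocol.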

[4] = tested on: Plasmodium falciparum; assay: Antimalarial activity against chloroquine-sensitive Plasmodium falciparum NF54 in mice (Mus musculus) by subcutaneous dose; type: functional; details: NF54, sc; how it was run: as §1
[5] = tested on: SK-MEL-5; assay: Antiproliferative activity against SK-MEL-5 cell line; type: functional, cell-based; details: Homo sapiens
How it was run: (§2)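 Growth inhibition was tested in vitro across the NCI Developmental Therapeutics Program 60-line human cancer panel at nanomolar to micromolar concentrations.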

[6] = tested on: HOP-92; assay: Antiproliferative activity against HOP92 cell line; type: functional, cell-based; details: Homo sapiens; how it was run: as §2
[7] = tested on: BT-549; assay: Antiproliferative activity against BT549 cell line; type: functional, cell-based; details: Homo sapiens; how it was run: as §2

Row | Structure (SMILES) | IC50 [1] [nM] | ED50 [4] [mg/kg] | other results
1 | C[C@H]1[C@@H](Cc2cc(CO)c(CO)cc2C[C@H]2O[C@@H]3O[C@]4(C)CC[C@H]5[C@H](C)CC[C@@H]([C@H]2C)[C@@]35OO4)O[C@@H]2O[C@]3(C)CC[C@H]4[C@H](C)CC[C@@H]1[C@@]24OO3 | 0.77 | 0.06 | IC50 [2]: 46.5 nM; ED50 [3]: 2.6 mg/kg
2 | C[C@H]1[C@@H](Cc2cc3c(cc2C[C@H]2O[C@@H]4O[C@]5(C)CC[C@H]6[C@H](C)CC[C@@H]([C@H]2C)[C@@]46OO5)COP(=O)(Oc2ccccc2)OC3)O[C@@H]2O[C@]3(C)CC[C@H]4[C@H](C)CC[C@@H]1[C@@]24OO3 (some centres not stated) | 3.7 | – | –
3 | CCOP(=O)(OCC)OCc1cc(C[C@H]2O[C@@H]3O[C@]4(C)CC[C@H]5[C@H](C)CC[C@@H]([C@H]2C)[C@@]35OO4)c(C[C@H]2O[C@@H]3O[C@]4(C)CC[C@H]5[C@H](C)CC[C@@H]([C@H]2C)[C@@]35OO4)cc1COP(=O)(OCC)OCC | 3 | – | –
4 | C[C@@H]1CC[C@H]2[C@@H](C)C(=O)O[C@@H]3O[C@@]4(C)CC[C@@H]1[C@]32OO4 [ARTEMISININ] | 6.6 | – | –
5 | C[C@H]1[C@H](OC(=O)CCC(=O)[O-])O[C@@H]2O[C@@]3(C)CC[C@H]4[C@H](C)CC[C@@H]1[C@@]24OO3.[Na+] [SODIUM ARESUNATE] | – | 2.2 | ED50 [3]: 4 mg/kg
6 | C=C(C[C@H]1O[C@@H]2O[C@]3(C)CC[C@H]4[C@H](C)CC[C@@H]([C@H]1C)[C@@]24OO3)C(=C)C[C@H]1O[C@@H]2O[C@]3(C)CC[C@H]4[C@H](C)CC[C@@H]([C@H]1C)[C@@]24OO3 | 2.9 | – | –
7 | C[C@H]1[C@@H](Cc2cc(C(=O)O)c(C(=O)O)cc2C[C@H]2O[C@@H]3O[C@]4(C)CC[C@H]5[C@H](C)CC[C@@H]([C@H]2C)[C@@]35OO4)O[C@@H]2O[C@]3(C)CC[C@H]4[C@H](C)CC[C@@H]1[C@@]24OO3 | 360 | – | –
8 | COC(=O)c1cc(C[C@H]2O[C@@H]3O[C@]4(C)CC[C@H]5[C@H](C)CC[C@@H]([C@H]2C)[C@@]35OO4)c(C[C@H]2O[C@@H]3O[C@]4(C)CC[C@H]5[C@H](C)CC[C@@H]([C@H]2C)[C@@]35OO4)cc1C(=O)OC | 1.6 | 0.71 | Activity [5]: Active; Activity [6]: Active; IC50 [2]: 500 nM; Activity [7]: Active
